LEDGF integ inh: blocks HIV-1 LEDGF/p75-dependent DNA integration. 370,000 compounds, 0.64% hits. TR-FRET IN-LEDGF/p75 DNA integration, Eu/Cy5. inhibition, % at 3.7 µM. AID 743269;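 active = inhibition above the screen-wide mean plus 3 SD, cut at about 13% in these data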;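 also: signal is the Cy5 over europium emission ratio at 671 and 618 nm; 0% = plate median of compound wells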
TDP2 absorb: TDP2 (human) inhibition, absorbance primary screen; recombinant TDP2, T5PNP hydrolysis, p-nitrophenol absorbance 415 nm; O95551; inhibition, % at 12.8 µM; AID 720702; 370,000 compounds, 0.34% hits;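 active = inhibition above the mean of all tested compounds plus 3 SD, set per campaign, cut at about 25% in these data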;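 also: 0% = DMSO with enzyme and 100% = buffer with substrate but no TDP2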
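System – recombinant human TDP2 · Quantity – TDP2 enzyme at 120 nM final · Doses – single concentration, 12.8 µM nominal, with 1% DMSO · Incubation – 2 h at 37 °C · Measured by – epi absorbance of p-nitrophenol freed from T5PNP by hydrolysis · Read-out – % inhibition relative to enzyme-containing and enzyme-free wells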
UHRF1 MBD2 ctr: UHRF1 methyl-DNA binding inhibition; Q96T88; UHRF1 binding to methylated oligo, TR-FRET; inhibition, % at 4.4 µM; 370,000 compounds, 0.75% hits; in the data active = inhibition above about 21%;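 also: UHRF1 SRA domain binding a hemimethylated CpG hairpin DNA probe; 0% = median of test compound wells and 100% = reference inhibitor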
MBD2 inh: MBD2-methylated oligo binding inhibition; AID 686964; TR-FRET, MBD2 binding to methylated oligonucleotide; inhibition, % at 4.4 µM; 370,000 compounds, 0.31% hits; Q9UBB5; in the data active = inhibition above about 13%
Target sequence (Q9UBB5 whole entry, looked up): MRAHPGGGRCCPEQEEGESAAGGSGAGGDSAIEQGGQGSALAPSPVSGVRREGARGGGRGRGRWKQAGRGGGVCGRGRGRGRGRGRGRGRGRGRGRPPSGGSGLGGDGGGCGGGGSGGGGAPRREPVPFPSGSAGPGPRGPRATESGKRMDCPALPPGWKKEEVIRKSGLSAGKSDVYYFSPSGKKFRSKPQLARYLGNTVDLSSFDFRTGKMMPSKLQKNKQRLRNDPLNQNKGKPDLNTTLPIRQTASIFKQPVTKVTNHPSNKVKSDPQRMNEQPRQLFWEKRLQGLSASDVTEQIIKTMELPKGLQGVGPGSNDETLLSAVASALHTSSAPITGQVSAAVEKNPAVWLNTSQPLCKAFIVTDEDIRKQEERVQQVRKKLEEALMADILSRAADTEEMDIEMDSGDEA
TDP2 inh conf: human TDP2 inhibition, confirmation; shares compounds with TDP2 absorb; recombinant human TDP2, absorbance read-out; inhibition, % at 12.8 µM; 1,100 compounds, 22% hits; AID 743263; in the data active = inhibition above about 25%;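 also: 0% = vehicle with enzyme and 100% = no enzyme buffer only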
Numbers without * were called inactive. Compounds with a hit are over-represented: about 1.6% of the library has one in this group of screens.

Results for Nc1ccn([C@@H]2O[C@H](C(=O)N[C@H](Cc3ccccc3)C(=O)N3CCN(C(=O)N4CCCCC4)CC3)[C@@H](O)[C@H]2O)c(=O)n1 ?
LEDGF integ inh: 4; TDP2 absorb: 3; UHRF1 MBD2 ctr: 1; MBD2 inh: 2

What do the screens show for `O=C(O)[C@@H]1CCCN1C(=O)CCc1c[nH]c2ccccc12`?
LEDGF integ inh: -2; TDP2 absorb: 25*; UHRF1 MBD2 ctr: 1; MBD2 inh: 0; TDP2 inh conf: -15

How did CN(C(=O)c1cc(C(=O)N(C)c2ccccc2)cc([N+](=O)[O-])c1)c1ccccc1 do in these assays?
LEDGF integ inh: -1; TDP2 absorb: 17; UHRF1 MBD2 ctr: -2; MBD2 inh: -6

How did COCCNC(=S)Nc1ccc2nsnc2c1 do in these assays?
LEDGF integ inh: 11; TDP2 absorb: 74*; UHRF1 MBD2 ctr: 5; MBD2 inh: -6; TDP2 inh conf: 2

How did Cc1ccccc1NC(=O)CN1CCN(C)CC1 do in these assays?
LEDGF integ inh: 5; TDP2 absorb: 36*; UHRF1 MBD2 ctr: 3; MBD2 inh: -1; TDP2 inh conf: 5

How did Cc1ccc(S(=O)(=O)c2c(N)n(CCCO)c3nc4ccccc4nc23)cc1 do in these assays?
LEDGF integ inh: 13; TDP2 absorb: 54*; UHRF1 MBD2 ctr: 2; MBD2 inh: -6; TDP2 inh conf: -7

What do the screens show for `Cc1ccc(F)cc1NC(=O)CN1C(=O)NC(C)(c2ccc3c(c2)OCCO3)C1=O` (stereo not drawn)?
LEDGF integ inh: 5; TDP2 absorb: -8; UHRF1 MBD2 ctr: -1; MBD2 inh: -1

What do the screens show for `O=C(CN1C(=O)CCS(=O)(=O)c2ccccc21)NCCc1ccccc1`?
LEDGF integ inh: -3; TDP2 absorb: 26*; UHRF1 MBD2 ctr: -4; MBD2 inh: 3; TDP2 inh conf: 10

What do the screens show for `CC(=O)c1c(C)oc2c1cc(NS(=O)(=O)c1ccc(C(=O)O)cc1)c1ccccc12`?
LEDGF integ inh: -2; TDP2 absorb: 29*; UHRF1 MBD2 ctr: -2; MBD2 inh: -2; TDP2 inh conf: 3

What do the screens show for `CCCc1[nH]nc2c1C(c1ccc(OCCN3CCOCC3)c(OCC)c1)C(C#N)=C(N)O2` (stereo not drawn)?
LEDGF integ inh: 3; TDP2 absorb: -1; UHRF1 MBD2 ctr: -2; MBD2 inh: 5

Results for S=C(NCc1ccccc1)NCc1ccco1 ?
LEDGF integ inh: -2; TDP2 absorb: 1; UHRF1 MBD2 ctr: 1; MBD2 inh: -5

What do the screens show for `Cc1ccc(C(=O)NCCONC(=O)c2ccc(C)cc2)cc1`?
LEDGF integ inh: -1; TDP2 absorb: 25*; UHRF1 MBD2 ctr: 0; MBD2 inh: 0; TDP2 inh conf: -6

How did Cc1ccc(NC(=O)C2CCN(C(=O)[C@@H]3Cc4ccccc4CN3)CC2)c(C)c1 do in these assays?
LEDGF integ inh: 1; TDP2 absorb: 25*; UHRF1 MBD2 ctr: 9; MBD2 inh: 5; TDP2 inh conf: 2

What do the screens show for `Cc1c(OCC(=O)N2C[C@H]3C[C@@H](C2)c2cccc(=O)n2C3)ccc2c3c(c(=O)oc12)CCCC3`?
LEDGF integ inh: 4; TDP2 absorb: -14; UHRF1 MBD2 ctr: 0; MBD2 inh: -2

What do the screens show for `CCc1cccc(NC(=O)c2sc3nc4n(c(=O)c3c2C)CCC4)c1`?
LEDGF integ inh: -2; TDP2 absorb: 55*; UHRF1 MBD2 ctr: 0; MBD2 inh: 2; TDP2 inh conf: 9

Results for Cc1ccccc1CC(=O)N1CCC(n2nnc3ncccc32)CC1 ?
LEDGF integ inh: 1; TDP2 absorb: 1; UHRF1 MBD2 ctr: -1; MBD2 inh: 1

Results for COc1cccc(N2CC(C(=O)Nc3nnc(SCCC4OCCO4)s3)CC2=O)c1 (stereo not drawn) ?
LEDGF integ inh: -3; TDP2 absorb: 29*; UHRF1 MBD2 ctr: -5; MBD2 inh: -8; TDP2 inh conf: 2

Results for Cc1oc2c(c1C(=O)c1ccccc1)C(=O)C(=O)c1ccccc1-2 ?
LEDGF integ inh: -1; TDP2 absorb: 38*; UHRF1 MBD2 ctr: 7; MBD2 inh: 2; TDP2 inh conf: 55*

What do the screens show for `COc1cc(C2C(C#N)=C(N)Oc3n[nH]c(-c4cccnc4)c32)cc(Br)c1O` (stereo not drawn)?
LEDGF integ inh: 7; TDP2 absorb: 31*; UHRF1 MBD2 ctr: -6; MBD2 inh: -8; TDP2 inh conf: -4

What do the screens show for `CC1(C)Cc2ccccc2C2=NNC(=O)C2=N1`?
LEDGF integ inh: 8; TDP2 absorb: 28*; UHRF1 MBD2 ctr: 9; MBD2 inh: -9; TDP2 inh conf: 34*

What do the screens show for `CCOC(=O)N1CCN(C2=C(NS(=O)(=O)c3ccc(C)cc3)C(=O)c3ccccc3C2=O)CC1`?
LEDGF integ inh: 15*; TDP2 absorb: 42*; UHRF1 MBD2 ctr: -6; MBD2 inh: -17; TDP2 inh conf: 32*

What do the screens show for `Cc1nnsc1SCCNC(=O)c1c(F)cccc1F`?
LEDGF integ inh: -3; TDP2 absorb: -8; UHRF1 MBD2 ctr: 4; MBD2 inh: -2

What do the screens show for `COC(=O)[C@]12C[C@H](CC(=O)NCCC(C)C)C(=O)N(CCc3ccc(OC)c(OC)c3)C1=C[C@H](COCc1ccccc1)O[C@@H]2C`?
LEDGF integ inh: 2; TDP2 absorb: -3; UHRF1 MBD2 ctr: -1; MBD2 inh: -3

What do the screens show for `Cc1nn(-c2cccc(Cl)c2)c2c1C(c1ccncc1)C(C#N)=C(N)O2` (stereo not drawn)?
LEDGF integ inh: 0; TDP2 absorb: 22; UHRF1 MBD2 ctr: 3; MBD2 inh: -2

How did Cc1cccc(C(=O)Oc2ccc(/C=N/NC(=O)c3ccccc3O)cc2)c1 do in these assays?
LEDGF integ inh: 0; TDP2 absorb: 5; UHRF1 MBD2 ctr: -3; MBD2 inh: -1

How did Fc1ccccc1-c1n[nH]c(=S)n1N=Cc1cccc(OCc2ccccc2)c1 do in these assays?
LEDGF integ inh: -1; TDP2 absorb: 4; UHRF1 MBD2 ctr: -2; MBD2 inh: 4

How did O=C1NNC(c2ccccc2)=N/C1=C\c1ccccc1Cl do in these assays?
LEDGF integ inh: 5; TDP2 absorb: 56*; UHRF1 MBD2 ctr: -4; MBD2 inh: -5; TDP2 inh conf: 62*

Results for Cc1ccccc1CN1CCCCC(NC(=O)c2cccc(C(F)(F)F)c2)C1=O (stereo not drawn) ?
LEDGF integ inh: 2; TDP2 absorb: 2; UHRF1 MBD2 ctr: -2; MBD2 inh: -4

What do the screens show for `CC(C)CC(=O)N1CCN(Cc2ccc(Cl)cc2)CC1`?
LEDGF integ inh: 1; TDP2 absorb: 26*; UHRF1 MBD2 ctr: -2; MBD2 inh: -2; TDP2 inh conf: 1

What do the screens show for `CC(=O)c1ccc(NC(=O)N2CCc3ccccc3C2)cc1`?
LEDGF integ inh: -1; TDP2 absorb: 27*; UHRF1 MBD2 ctr: -4; MBD2 inh: 3; TDP2 inh conf: 6

Results for COC[C@@H]1CCCN1c1cccc2c1S(=O)(=O)N(C1CC1)CCCO2 ?
LEDGF integ inh: -3; TDP2 absorb: 7; UHRF1 MBD2 ctr: -4; MBD2 inh: 0

How did CN(CCO)C1CN(Cc2cn(Cc3ccccc3C(F)(F)F)nn2)S(=O)(=O)C1 (stereo not drawn) do in these assays?
LEDGF integ inh: -3; TDP2 absorb: 3; UHRF1 MBD2 ctr: 7; MBD2 inh: 2
